Measurements taken from PubChem BioAssay AID463079 (The Scripps Research Institute Molecular Screening Center, 2010).
Screen size: about 330,000 compounds; about 2,000 (0.61%) were called active.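 Rule for the calls: active = inhibition above that plate's mean sample inhibition plus 3 SD (cut at about 26% in these data); inactive = the rest.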 The full list was thinned out, with actives kept by preference.

assay: nonselective Gq signaling inhibition in CHO cells – cell-based, fluorescence, Fluo-8 calcium dye, counter-screen for OX1R antagonist project, primary screen (AID 463079); settings: parental CHO-K1, ATP-induced calcium, Fluo-8 fluorescence; at 5.6 µM; stronger effect = higher value;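 note: 0% = ATP-challenged DMSO wells and 100% = DMSO wells without ATP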
In short: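 Material: parental CHO cells / Compound: single nominal dose of 5.6 µM per compound / Signal: Fluo-8 fluorescence / Replicates: singlicate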

Row | Structure (SMILES) | inhibition
1 | CCCC(C(=O)n1nc(C)cc1C)C(NS(=O)(=O)c1ccc(C)cc1)c1ccccc1 (stereo unspecified) | 40.6% (active)
2 | O=C(Nc1cccc(F)c1)N1C2CCC1CC(O)(c1cccnc1)C2 (stereo unspecified) | -8.22% (inactive)
3 | COc1ccc(NC(=O)CC2SC(N3CCCCC3)=NC2=O)cc1OC (stereo unspecified) | -5.72% (inactive)
4 | C=CCOC(=O)C1=C[C@H](c2ccc(Br)cc2)C[C@H](OCCCCO)O1 | -16.9% (inactive)
5 | CC[C@]12c3[nH]c4ccc(Cl)cc4c3CCN1C(=O)[C@@H](CC(=O)NCCCOC)C[C@@H]2C(=O)N1CCN(C(=O)C2CC2)CC1 | -12.5% (inactive)
6 | COc1cc(C(=O)NCCOC(=O)c2cccc(N(C)C)c2)cc(OC)c1OC | -13.3% (inactive)
7 | COc1ccc(NC(=O)c2ccccc2[N+](=O)[O-])cc1OC | -4.31% (inactive)
8 | Cc1c(NC(=O)CSc2nnc(-c3cccnc3)n2N)c(=O)n(-c2ccccc2)n1C | -5.93% (inactive)
9 | NNC(=O)CNC(c1ccccc1)c1cc(Cl)ccc1NC(=O)c1ccccc1 (stereo unspecified) | -31.4% (inactive)
10 | Cc1cc(N2C(=O)C(O)=C(C(=O)c3ccc(C)o3)C2c2ccc(OCc3ccccc3)cc2)no1 (stereo unspecified) | -17.5% (inactive)
11 | CC1=C/C(=N\OS(=O)(=O)c2ccccc2)C=CC1=O | 46% (active)
12 | COc1ccc(-n2c(C)cc(C(=O)COC(=O)c3cc(OC)c(OC)cc3NC(=O)c3cccs3)c2C)cc1 | -15.5% (inactive)
13 | COc1ccc(C(=O)COC(=O)c2c(C)noc2C)cc1Cl | -10.6% (inactive)
14 | Cn1nccc1CNC(=O)c1ccnn1C | 7.66% (inactive)
15 | Cc1nc2ccc(NC(=S)N3CCC(C)CC3)cc2nc1C | -10.7% (inactive)
16 | Cc1ccc2cc(CCNC(=O)c3ccc4c(c3)OCO4)c(=O)[nH]c2c1 | -18% (inactive)
17 | CN(C)S(=O)(=O)c1ccc(NC(=O)N2CCOCC2)cc1 | -16.7% (inactive)
18 | Cc1ccc(C)c(Cn2nnc3c(=O)[nH]c(C(=O)Nc4ccc(F)cc4)nc32)c1 | -8.13% (inactive)
19 | COc1ccc(S(=O)(=O)N2CCN(c3ncnc4c(-c5ccccc5)nsc34)CC2)cc1 | -9.64% (inactive)
20 | COc1ccc(N2CCN(C(=O)CCc3nc(-c4ccc(C)cc4)no3)CC2)cc1 | -13.6% (inactive)
21 | CCOC(=O)C1=C(c2ccccc2)N=C2SCC(=O)N2C1c1ccc(O)c(OC)c1 (stereo unspecified) | -27.1% (inactive)
22 | COc1ccc(NC(=O)CC2C(=O)OCC3CCCCN32)cc1Cl (stereo unspecified) | -17.2% (inactive)
23 | CCCc1ccc(C(=O)COC(=O)CN2C(=O)NC3(CCCCC3C)C2=O)cc1 (stereo unspecified) | -23.9% (inactive)

Row | Structure (SMILES) | inhibition
24 | O=C(Cc1ccc(Cl)cc1)NC(=S)Nc1ccccc1O | 39% (active)
25 | CCOC(=O)c1ccc(NC(=O)CSc2nnc(COc3ccccc3OC)n2C)cc1 | -24.5% (inactive)
26 | O=C(CN1CCN(S(=O)(=O)c2cc(Cl)ccc2Cl)CC1)c1ccc(O)c(O)c1 | -11.1% (inactive)
27 | CCCCCCCCCCOC(=O)Cn1c(COc2cccc(OC)c2)[n+](C)c2ccccc21 | 43.2% (active)
28 | Cc1ccc(-c2nc(COC(=O)c3c(C)noc3C)cs2)cc1 | 44.1% (active)
29 | Cc1ccc(C)c(S(=O)(=O)N2CCN(c3ncnc4sccc34)CC2)c1 | 62.3% (active)
30 | COc1cccc(C(=O)OCC(=O)c2[nH]c(C)c(C(C)=O)c2C)c1 | -11.5% (inactive)
31 | CCSc1nsc(NC(=O)Nc2ccccc2OC)n1 | -18.1% (inactive)
32 | CC(C)(C)OC(=O)NCCCCCNC(=O)c1nc[nH]c1C(=O)NCc1ccccc1 | -30.4% (inactive)
33 | COC(=O)[C@@H]1C[C@@]2(O)[C@H](O)[C@H](O)[C@H](O)C[C@H]2N1Cc1ccc(C)s1 | 2.13% (inactive)
34 | Cn1c(Cc2cccc3ccccc23)nnc1SCC(=O)N1CCN(c2cccc(Cl)c2)CC1 | -6.75% (inactive)
35 | Cc1cc(C)cc(OCC(=O)NC(C)c2ccccc2)c1 (stereo unspecified) | -19.1% (inactive)
36 | CC1CCN(c2ccc(-c3ccc(NC(=O)c4ccco4)cc3)nn2)CC1 | 45% (active)
37 | COc1ccc(-c2noc(CN(C)S(=O)(=O)c3ccc(C)cc3)n2)cc1 | 38.9% (active)
38 | Cc1cc(C(=O)NC2CCCc3c2cnn3-c2cccc(C)c2C)c(C)o1 (stereo unspecified) | 2.39% (inactive)
39 | CCOC(=O)C1CCCN(C(=O)c2cccc(S(=O)(=O)N3CCOCC3)c2)C1 (stereo unspecified) | -2.51% (inactive)
40 | CCCC(C)NC(=O)C1CCN(C(=O)C2CC(=O)N(c3ccc(C)cc3)C2)CC1 (stereo unspecified) | -8.45% (inactive)
41 | COc1cc(NC(=O)CCNC(=O)Cn2ccc3ccccc3c2=O)cc(OC)c1OC | 0.46% (inactive)
42 | Cc1cc(C(=O)O)c(S(C)(=O)=O)s1 | -2.26% (inactive)
43 | O=C(Nc1ccc2ccccc2c1)Nc1ccc2snnc2c1 | 55.2% (active)
44 | CCOC(=O)COn1c(=O)c(-c2ccc(OCC)cc2)[n+]([O-])c2ccccc21 | -6.3% (inactive)
45 | CC(C)CC(CC(C)C)=NNC(=O)c1ccc(CSc2nncn2C)cc1 | -6.24% (inactive)
46 | Cc1ccc(S(=O)(=O)NC(C(=O)N2CCOCCOCCOCCOCC2)c2ccccc2)cc1 (stereo unspecified) | -9.77% (inactive)

Row | Structure (SMILES) | inhibition
47 | COCc1c(C(=O)OCC(=O)Nc2ccc(OC(F)F)cc2)oc2ccccc12 | -11.9% (inactive)
48 | COc1cc(OC)c(-n2cc(-c3ccc(Cl)cc3)[nH]c2=O)cc1Cl | 39.3% (active)
49 | CCCCNC(=O)C(C)N(CCN(C)C)C(=O)CCCCCN1C(=O)NC(c2ccc(Cl)cc2)C(C(=O)OCc2ccccc2)=C1C (stereo unspecified) | -17% (inactive)
50 | CN(C(=O)CC1C(=O)NCCN1Cc1ccc(F)cc1Cl)C1CCCCC1 (stereo unspecified) | -17.1% (inactive)
51 | Cc1ccc(S(=O)(=O)Nc2nc(C)cc(-n3nc(C)cc3C)n2)cc1 | 2.29% (inactive)
52 | COc1ccc(NC2CCCN(C(=O)c3ccncc3)C2)cc1 (stereo unspecified) | -8.33% (inactive)
53 | CCCCSc1nnc2c(n1)OC=Nc1ccccc1-2 | -1.35% (inactive)
54 | COC(=O)Cn1cc(/C=C/[N+](=O)[O-])c2ccccc21 | -9.14% (inactive)
55 | COc1cc(NC(=O)CSc2nnc3ccc(-c4ccncc4)nn23)cc(OC)c1 | -9.28% (inactive)
56 | O=S(=O)(c1ccc(Cl)s1)N1CCC2(CC1)OCCO2 | -9.61% (inactive)
57 | Cc1cc(OCCCCOc2ccc(C#N)cc2)ccc1[N+](=O)[O-] | 44.9% (active)
58 | CC1(NC(=O)CCS(=O)(=O)c2ccc(Cl)cc2)CCS(=O)(=O)C1 (stereo unspecified) | -11.8% (inactive)
59 | COC(=O)c1sc(-c2ccc(C(C)(C)C)cc2)cc1NC(=O)/C=C/C(=O)O | 38.8% (active)
60 | CC[n+]1cc(C)ccc1/C=C/c1ccc(N(C)C)cc1 | 51.9% (active)
61 | Cc1c(NC(=O)CSc2cccc3cccnc23)c(=O)n(-c2ccccc2)n1C | 25.1% (active)
62 | COC(=O)CNS(=O)(=O)c1ccc(OC)cc1 | 4.49% (inactive)
63 | CC(C)(C)c1ccc(SCCc2ccncc2)cc1 | 28.1% (inactive)
64 | CCOC(=O)C(Sc1ncc(C#N)c(N)n1)C(C)C (stereo unspecified) | -2.34% (inactive)
65 | Cc1cccc(-n2c(Cc3cc(=O)[nH]c(=O)[nH]3)nnc2SCC(=O)Nc2cccc(C(F)(F)F)c2)c1 | -7.28% (inactive)
66 | CCC(C(=O)OCC(=O)Nc1ccc(C(=O)Nc2ccc(OC)cc2)cc1)c1ccccc1 (stereo unspecified) | 2.63% (inactive)
67 | CCn1nccc1C(=O)Nc1ccc(S(=O)(=O)NC23CC4CC(CC(C4)C2)C3)cc1 | 61% (active)
68 | CCN(Cc1ccncc1)C(=O)c1cccc(S(=O)(=O)N2CCOCC2)c1 | -16.1% (inactive)
69 | CC(C)c1cc(C(N)=O)c(NC(=O)c2cccc(COc3ccc(Br)cc3)c2)s1 | -12.5% (inactive)

Row | Structure (SMILES) | inhibition
70 | S=C(NCC1COc2ccccc2O1)Nc1ccc(Br)cc1 (stereo unspecified) | 1.75% (inactive)
71 | CSCCC(C(=O)NC1=NCCS1)N1C(=O)c2ccccc2C1=O (stereo unspecified) | 1.01% (inactive)
72 | COC(=O)CNC(=O)c1ccc(OC2CCN(C(=O)C3CC3)CC2)cc1 | 2.53% (inactive)
73 | Cc1ccccc1S(=O)(=O)N1[C@@H](c2cccc(Cl)c2)C(C(=O)O)=CC[C@H]1c1ccc(Cl)cc1 | -5.28% (inactive)
74 | CCCC(C)C(=O)OCC(=O)Nc1c(Br)cc(C)cc1Br (stereo unspecified) | -8.47% (inactive)
75 | S=C(NCCC1=CCCCC1)Nc1ccccc1 | 6.17% (inactive)
76 | COc1ccc(NS(=O)(=O)c2ccc(C(=O)Nc3c(C)n(C)n(-c4ccccc4)c3=O)cc2)cc1 | -3.65% (inactive)
77 | c1ccc(CN=C2Nc3ccccc3CS2)nc1 | -13.6% (inactive)
78 | COc1ccccc1Oc1ccc(S(=O)(=O)Nc2cccnc2)cc1 | 36.9% (active)
79 | Cc1c(Cl)cccc1NC(=S)N(Cc1ccccc1)Cc1cccnc1 | -0.95% (inactive)
80 | Cc1ccc(SC(=O)COc2ccc(C)c(C)c2)cc1 | 11.9% (inactive)
81 | CN(C)S(=O)(=O)c1ccc(Oc2ccc(S(=O)(=O)N(C)C)cc2)cc1 | 53.5% (active)
82 | CC(C(=O)c1ccc(-c2ccccc2)cc1)[n+]1cccc(Br)c1 (stereo unspecified) | -2.14% (inactive)
83 | Cc1nnc(SCC(=O)N2c3ccccc3C(C)(c3ccc(Cl)cc3)CC2(C)C)s1 (stereo unspecified) | -18.2% (inactive)
84 | CC1(C)Oc2ccc(C(=O)N3CCOCC3)cc2N(CC(=O)Nc2ccccc2)C1=O | -10.5% (inactive)
85 | COc1cc(CC(=O)Nc2nc(-c3ccc(F)c(F)c3)cs2)cc(OC)c1OC | 50.5% (active)
86 | O=C(/C=C(O)/C=C/c1ccc(O)cc1)/C=C/c1ccc(O)cc1 | 44.2% (active)
87 | CNC(=O)NC(=O)CSc1nnc(-c2ccc(F)cc2)n1CC1CCCO1 (stereo unspecified) | -7.71% (inactive)
88 | CN(C)C=NC(=O)c1cccn1-c1ncc(C(F)(F)F)cc1Cl | 7.02% (inactive)
89 | COCC(=O)Nc1cc(C(=O)OC)cc(C(=O)OC)c1 | -1.27% (inactive)
90 | COC(=O)c1cc(Oc2ccc(S(=O)(=O)N3CCOCC3)cc2[N+](=O)[O-])cc(C(=O)OC)c1 | -3.52% (inactive)
91 | C/C(=N\NC(=O)c1ccc(CSc2nc(C)cc(C)n2)cc1)C1CCCCC1 | -15.5% (inactive)
